# High-throughput results (PubChem)
# Compounds with a hit are over-represented: about 3.1% of the library has one in this group of screens.
# KCNK9 block – human KCNK9 channel inhibition; 310,000 tested, 1.2% active; HEK293 KCNK9, FluxOR thallium flux fluorescence; active compounds read low; B-score at 10 µM; AID 488922;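 active = ratio B-score over 3 SD below the library mean, with starting fluorescence within 5 SD of its mean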;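 also: negative B-score means less thallium flux so channel inhibition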
# KCNQ1 block – human KCNQ1 channel inhibition. P51787. CHO-K1 KCNQ1, FluxOR thallium flux fluorescence; active compounds read high. B-score at 10 µM. 310,000 tested, 1.3% active. AID 2642;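 active = compounds whose thallium flux B-score, printed positive for inhibition, exceeds three library SD while starting fluorescence stays within three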;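 also: channel opened by potassium depolarization with thallium stimulus after 20 min compound exposure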
# Target sequence (P51787 whole entry, looked up): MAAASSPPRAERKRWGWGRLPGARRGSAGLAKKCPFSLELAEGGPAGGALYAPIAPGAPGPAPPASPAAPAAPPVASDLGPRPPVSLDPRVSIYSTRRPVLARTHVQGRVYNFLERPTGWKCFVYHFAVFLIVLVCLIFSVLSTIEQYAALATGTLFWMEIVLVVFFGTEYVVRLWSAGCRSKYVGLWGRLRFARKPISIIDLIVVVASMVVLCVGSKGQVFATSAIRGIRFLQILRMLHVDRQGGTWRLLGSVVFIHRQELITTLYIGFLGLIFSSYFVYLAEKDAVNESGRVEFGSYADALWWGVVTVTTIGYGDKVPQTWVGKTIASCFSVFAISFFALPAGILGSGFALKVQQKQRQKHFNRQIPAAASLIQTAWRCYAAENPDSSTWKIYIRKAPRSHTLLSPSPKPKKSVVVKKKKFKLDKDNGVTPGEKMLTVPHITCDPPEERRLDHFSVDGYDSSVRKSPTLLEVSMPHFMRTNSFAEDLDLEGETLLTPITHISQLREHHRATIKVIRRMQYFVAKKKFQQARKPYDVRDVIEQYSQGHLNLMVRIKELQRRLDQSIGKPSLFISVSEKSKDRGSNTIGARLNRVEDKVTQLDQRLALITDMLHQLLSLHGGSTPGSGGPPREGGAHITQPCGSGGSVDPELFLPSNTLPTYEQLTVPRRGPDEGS
# hERG protect – hERG (human) protection from proarrhythmic block | activation (rescue from dofetilide block), less the hit threshold, % at 10 µM | AID 1511 | 310,000 tested, 0.51% active | CHO-hERG, FluxOR thallium flux, dofetilide IC70 present;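 active = activation above the mean of controls blocked by dofetilide plus 5 SD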;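 also: thallium influx through hERG after potassium depolarization seen as dye fluorescence rise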
# KCNK3 inh – human KCNK3 channel inhibition, primary screen; O14649; CHO-KCNK3 thallium flux, FluxOR fluorescence; active compounds read low; B-score at 10 µM; 340,000 tested, 0.84% active; AID 602410;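 active = B-score under library mean minus 4 SD, starting fluorescence ratio at most library mean plus 5 SD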;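 also: more negative B-score means stronger inhibition of thallium flux through KCNK3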
# KCNQ1 act – human KCNQ1 channel potentiation or activation. 310,000 tested, 0.35% active. P51787. CHO-K1 KCNQ1, thallium flux FluxOR fluorescence; active compounds read high. AID 2648. B-score at 10 µM;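 active = fluorescence ratio B-score, a plate-corrected score, at least three library SD, with initial intensity B-score within 5 SD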
#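 Schedule – 37 °C overnight plating, 90-min dark dye load, 20-min compound pretreatment · System – stable KCNQ1 CHO-K1 line · Probe or stimulus – thallium- and potassium-containing depolarizing buffer · Measured by – kinetic FluxOR fluorescence, 10 s baseline plus 110 s post-stimulus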
# KCNK9 block conf – confirmation of human KCNK9 potassium channel inhibitors. shares compounds with KCNK9 block. HEK293 KCNK9 cells, FluxOR thallium flux fluorescence. inhibition, % at 10 µM. 4,900 tested, 43% active;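 active = thallium signal inhibited by more than 5 SD of the compound-free buffer control wells, on both duplicate plates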
# Kir21 sel – mouse Kir2.1 off-target activity of KCNK9 modulators; shares compounds with KCNK9 block; Kir2.1 cells, FluxOR thallium flux fluorescence; inhibition, % at 10 µM; 4,900 tested, 4% active; AID 492993;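 active = thallium signal drop more than 5 SD beyond the mean of the no-compound control wells, seen in both duplicate plates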;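 also: signal is fluorescence rise after thallium addition divided by baseline fluorescence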
# KCNK9 uninduced – second counter-screen for KCNK9 modulators: effect in non-induced cells. shares compounds with KCNK9 block. non-induced KCNK9-HEK293, FluxOR thallium flux. inhibition, % at 10 µM. 4,900 tested, 40% active. AID 492997;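 active = thallium signal drop beyond 5 SD of the untreated control mean, on both duplicate plates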
# A number is an active result; n = inactive; x = no result given.
SMILES,KCNK9 block,KCNQ1 block,hERG protect,KCNK3 inh,KCNQ1 act,KCNK9 block conf,Kir21 sel,KCNK9 uninduced
CCCCc1noc(-c2c(-c3ccccc3Cl)noc2C)n1,n,n,n,n,n,n,n,n
Cc1noc(C)c1S(=O)(=O)N(C)CC(=O)Nc1ccc(F)cc1,-11.2,n,n,n,n,n,n,n
O=C(N/N=C/C=C/c1ccc2c(c1)OCO2)C(O)c1ccccc1 (configuration not stated),n,n,n,n,n,x,x,x
O=S(=O)(c1ccc(F)c(F)c1)N1CCN(CCc2ccccc2)CC1,n,n,n,n,n,n,n,n
Cc1cccc(OCCOC(=O)C2CCN(S(=O)(=O)c3ccc(C)c(C)c3)CC2)c1,n,n,n,n,n,n,n,n
NC(N)=NC(=S)Nc1ccc(Cl)cc1,n,n,n,n,n,x,x,x
O=C(NC1CCCc2ccccc21)c1cccc(F)c1 (configuration not stated),x,x,x,n,x,x,x,x
N#Cc1c2ccccc2nc2ccccc12,n,n,n,n,n,x,x,x
COCCn1c(SCC(=O)Nc2cccnc2Cl)nc2cc(Cl)ccc2c1=O,x,x,x,n,x,x,x,x
COc1ccccc1Nc1nc(-c2cccc(N3C(=O)c4ccccc4C3=O)c2)cs1,n,n,n,n,n,n,n,n
O=C(c1cccc(S(=O)(=O)N2CCCCC2)c1)N(CCc1ccccc1)Cc1ccccc1,-16,6,n,n,n,62%,n,36%
N#Cc1c(NC(=O)CSc2ncccn2)oc(-c2ccccc2)c1-c1ccccc1,n,n,n,n,n,x,x,x
COc1cccc(Oc2ccc(C(F)(F)F)cc2NC(=O)c2cccc(F)c2)c1,n,n,n,n,n,x,x,x
CCOC(=O)C1CCN(C(=O)c2oc3ccc(S(=O)(=O)N4CC(C)CC(C)C4)cc3c2C)CC1 (configuration not stated),n,n,n,n,n,n,n,n
O=C(NCc1ccccc1)C1=C[C@H](c2ccc3c(c2)OCO3)C[C@H](OCCCCO)O1,n,n,n,n,n,n,n,n
O=C(/C=C/c1cccc([N+](=O)[O-])c1)NCCSCc1ccc(Cl)cc1,-9,n,n,n,n,54%,n,32%
Cc1ccccc1CN(CC(=O)Nc1cccc([N+](=O)[O-])c1)S(=O)(=O)c1ccc(Cl)cc1,n,9,n,n,n,n,n,n
O=C(CSc1nnc(-c2cccnc2)o1)N1CCCCC1,n,n,n,n,n,x,x,x
CCn1cc(/C=N/N=C2\CCC3C4CCc5cc(O)ccc5C4CC[C@]23C)c(C)n1 (some centres not stated),n,n,n,n,n,n,n,n
Cc1cc(C)c(S(=O)(=O)c2c(C)cccc2C)c(OCC(C)C)n1,-9.9,n,n,n,n,59%,n,42%
C=CC(=O)NCCCc1cc(C(C)(C)C)c(O)c(C(C)(C)C)c1,n,n,n,n,n,n,n,n
Cc1ccc(NC(=O)C2CCCN2S(=O)(=O)c2ccc3c(c2)n(C)c(=O)c(=O)n3C)cc1C (configuration not stated),n,n,n,n,n,x,x,x
CCOc1cc(CN2CCN(c3ccc(C(C)=O)cc3)CC2)ccc1OC,n,n,n,n,n,x,x,x
Nc1cc(=O)[nH]c(SCC(=O)NC2CCCCCCC2)n1,x,x,x,n,x,x,x,x
COc1ccc(C(=O)C2CCCN(C(=O)/C=C/c3ccccn3)C2)c(C)c1 (configuration not stated),n,n,n,n,n,n,n,n
SMILES,KCNK9 block,KCNQ1 block,hERG protect,KCNK3 inh,KCNQ1 act,KCNK9 block conf,Kir21 sel,KCNK9 uninduced
Cc1ccc(CSCc2ccc(C(=O)NCCC(C)C)o2)cc1,n,n,n,n,n,n,n,n
N/C(=N\OC(=O)Cc1ccc(-c2ccccc2)cc1)c1ccncc1,n,n,n,n,n,30%,n,n
O=C(Nc1cccnc1)c1ccc(COc2ccccc2Cl)o1,n,n,n,n,n,x,x,x
COC(=O)C1=NN(C(=O)c2cccc(Br)c2)C(O)(c2ccc(Cl)cc2)C1 (configuration not stated),n,n,59,n,82,n,n,n
Cc1cccc2c1N(C(=O)c1ccco1)C(C)(C)c1ssc(=S)c1-2,n,n,n,n,n,x,x,x
O=C(COC(=O)C1CCC(=O)N1)Nc1ccccc1Br (configuration not stated),n,n,n,n,n,x,x,x
O=C(NCCNc1ccc([N+](=O)[O-])cc1C(F)(F)F)c1ccccc1F,n,n,n,n,n,n,n,n
Clc1cccc(N2CCN(Cc3nnc(-c4ccccc4)o3)CC2)c1,n,n,n,n,n,n,n,n
Cc1ccc(OCCOC(=O)C2CCN(S(=O)(=O)c3ccc(C)c(C)c3)CC2)cc1,n,n,n,n,n,n,n,n
CCN(CC)S(=O)(=O)c1ccc(N2CCCC2)c(C(=O)OCC(=O)Nc2cc(C)on2)c1,n,n,n,n,n,x,x,x
CC1CCCC/C1=N/Nc1ccc([N+](=O)[O-])cc1[N+](=O)[O-] (configuration not stated),n,n,n,n,n,x,x,x
O=C(/C=C/c1ccccc1Cl)N(c1ccccn1)C1CCCCC1,-12,n,n,n,n,58%,n,32%
CN(C(=O)c1cccc(NC(=O)Cc2ccc(NC(=O)C3CCCN(S(=O)(=O)c4cccc([N+](=O)[O-])c4)C3)cc2)c1)C1CCCCC1 (configuration not stated),x,x,x,n,x,x,x,x
O=C(CN1CCc2ccccc21)NCc1ccc2c(c1)OCO2,n,n,n,n,n,x,x,x
CCOC(=O)[C@@H]1[C@H]2COc3ccccc3[C@@H]2N2C(=O)N(c3ccc(C(F)(F)F)cc3)C(=O)[C@@]12C,x,x,x,n,x,x,x,x
COc1ccc(C(=O)CSc2ccc(-c3ccc(C)cc3)nn2)cc1,n,n,n,n,n,n,n,n
COC(=O)c1cc2c(ccn2-c2ccc(F)cc2)n1Cc1ccc(OC)cc1,n,n,n,n,n,x,x,x
CCN(C(=O)CSc1nc2cc(S(=O)(=O)N(CC)CC)ccc2o1)C1CCS(=O)(=O)C1 (configuration not stated),n,n,n,n,n,x,x,x
O=C(O)c1ccc(-c2nc(-c3ccc(Cl)cc3)cs2)cc1,n,n,n,n,n,x,x,x
Cc1cccc(OCC(=O)NNC(=O)c2ccc3nc[nH]c3c2)c1,x,x,x,n,x,x,x,x
COc1ccc(N2C(=O)/C(=C\c3ccco3)N=C2SCC(=O)NC(C)C)cc1Cl,-12,n,n,n,n,78%,n,36%
COc1ccc(CCNC(=O)c2cc3c(=O)n(C)c4ccccc4c3n2C)c(OC)c1,n,n,n,n,n,n,n,n
